Series [1] addresses 5-hydroxytryptamine receptor 1B (Homo sapiens) (UniProt P28222). As to the kind of experiment: Binding affinity to 5HT1B receptor at 1 uM by radioligand displacement assay. An outline of the steps:
(§1)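 Competitive radioligand binding run by MDS Pharma Services on a serotonin receptor panel. Test compound at 1 µM. Read-out is % displacement of radioligand from each receptor complex.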

Series [2] has as its target T1, 5-hydroxytryptamine receptor 3A (Homo sapiens) (UniProt P46098).
T1 sequence (whole entry): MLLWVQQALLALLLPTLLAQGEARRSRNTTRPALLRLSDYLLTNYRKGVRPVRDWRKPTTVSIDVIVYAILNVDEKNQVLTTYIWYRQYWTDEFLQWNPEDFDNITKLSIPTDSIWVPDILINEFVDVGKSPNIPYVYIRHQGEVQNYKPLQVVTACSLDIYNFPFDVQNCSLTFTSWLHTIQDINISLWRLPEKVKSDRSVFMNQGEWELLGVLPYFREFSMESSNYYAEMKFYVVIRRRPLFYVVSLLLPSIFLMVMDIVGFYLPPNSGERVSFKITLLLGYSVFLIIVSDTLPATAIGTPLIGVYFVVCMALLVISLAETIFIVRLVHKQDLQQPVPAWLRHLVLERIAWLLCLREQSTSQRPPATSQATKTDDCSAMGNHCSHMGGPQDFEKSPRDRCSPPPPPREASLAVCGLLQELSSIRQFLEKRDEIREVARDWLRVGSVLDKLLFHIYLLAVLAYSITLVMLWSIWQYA
Description: Binding affinity to 5HT3 receptor at 1 uM by radioligand displacement assay. An outline of the steps:
as §1

The target in series [3] is 5-hydroxytryptamine receptor 7 (Homo sapiens) (UniProt P34969). As to the kind of experiment: Binding affinity to 5HT7 receptor at 1 uM by radioligand displacement assay. An outline of the steps:
as §1
For orientation: Displacement assays read how much labelled ligand stays bound in the presence of the test substance.

Series [4] has as its target T2, 5-hydroxytryptamine receptor 6 (Homo sapiens, UniProt P50406). Description: Binding affinity to human recombinant 5HT6 receptor expressed in HEK293 cells by radioligand displacement assay. Type of series: cell-based. An outline of the steps:
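Competitive radioligand binding at the 5-HT6 receptor, run by MDS Pharma Services as part of a serotonin receptor panel. IC50 and Ki values derived.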

In series [5] the target is T2, 5-hydroxytryptamine receptor 6. As to the kind of experiment: Antagonist activity at human recombinant 5HT6 receptor expressed in HEK293 cells assessed as inhibition of serotonin-induced cAMP production. It is filed as functional, cell-based. In a few lines: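 HEK293 cells stably expressing recombinant human 5-HT6R, stimulated with serotonin. cAMP from adenylyl cyclase measured by LANCE. Compounds screened at 5 and 10 μM. IC50 determined for compounds giving more than 50% inhibition of cAMP synthesis at 5 μM.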
(In general: Cyclic AMP is a second messenger, typically raised through Gs and lowered through Gi signalling.)

For series [6] the target is unchanged. Description: Binding affinity to human recombinant 5HT6 receptor expressed in HEK293 cells at 1 uM by radioligand displacement assay. It is filed as cell-based. In a few lines: as §1
Series [7] has as its target T3, 5-hydroxytryptamine receptor 2C (Homo sapiens) (UniProt P28335).
T3 sequence (whole entry): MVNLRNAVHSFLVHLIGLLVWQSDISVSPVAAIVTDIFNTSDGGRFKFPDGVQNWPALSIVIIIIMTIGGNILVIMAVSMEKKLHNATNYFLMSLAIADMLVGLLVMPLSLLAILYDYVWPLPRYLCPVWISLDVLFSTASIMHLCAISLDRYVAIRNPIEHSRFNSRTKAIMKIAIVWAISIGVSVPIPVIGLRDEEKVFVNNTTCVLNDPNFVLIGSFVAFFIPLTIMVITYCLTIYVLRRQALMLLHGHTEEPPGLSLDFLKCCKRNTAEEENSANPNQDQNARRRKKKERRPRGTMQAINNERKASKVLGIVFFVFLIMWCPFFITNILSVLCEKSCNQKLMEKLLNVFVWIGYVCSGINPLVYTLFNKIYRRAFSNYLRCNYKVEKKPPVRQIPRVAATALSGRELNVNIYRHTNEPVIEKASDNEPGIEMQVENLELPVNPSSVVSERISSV
Description: Binding affinity to 5HT2C receptor at 1 uM by radioligand displacement assay. An outline of the steps: as §1

The target in series [8] is 5-hydroxytryptamine receptor 2A (Homo sapiens) (UniProt P28223). Description: Binding affinity to 5HT2A receptor at 1 uM by radioligand displacement assay. In a few lines: as §1
Series [9] concerns the target T4, hERG (KCNH2) (Homo sapiens, UniProt Q12809). As to the kind of experiment: Inhibition of human ERG at 30 uM by patch clamp assay. An outline of the steps:
(§2)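 hERG potassium channel inhibition measured by patch clamp, performed by MDS Pharma Services. Read-out is % inhibition at a single test concentration.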
For orientation: The patch-clamp technique gives a direct electrical read-out from membranes.

The target of series [10] is 5-hydroxytryptamine receptor 4 (Homo sapiens) (UniProt Q13639). As to the kind of experiment: Binding affinity to 5HT4 receptor at 1 uM by radioligand displacement assay. An outline of the steps:
as §1

Series [11] concerns the target 5-hydroxytryptamine receptor 2B (Homo sapiens) (UniProt P41595). Description: Binding affinity to 5HT2B receptor at 1 uM by radioligand displacement assay. In a few lines: as §1
For series [12], the target named is T5, 5-hydroxytryptamine receptor 1A (Homo sapiens) (UniProt P08908).
T5 sequence (whole entry): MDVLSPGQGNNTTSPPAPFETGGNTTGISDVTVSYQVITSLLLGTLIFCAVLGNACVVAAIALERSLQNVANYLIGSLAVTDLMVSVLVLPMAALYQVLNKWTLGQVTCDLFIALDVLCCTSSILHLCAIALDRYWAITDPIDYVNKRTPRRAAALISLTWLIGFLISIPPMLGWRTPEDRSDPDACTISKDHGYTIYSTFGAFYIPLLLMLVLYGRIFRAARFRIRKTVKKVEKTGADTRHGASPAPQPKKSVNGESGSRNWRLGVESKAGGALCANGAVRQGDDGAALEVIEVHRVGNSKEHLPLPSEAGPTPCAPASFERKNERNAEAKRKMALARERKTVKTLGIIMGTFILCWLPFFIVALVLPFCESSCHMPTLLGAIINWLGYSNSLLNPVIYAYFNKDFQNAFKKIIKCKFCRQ
As to the kind of experiment: Binding affinity to 5HT1A receptor at 1 uM by radioligand displacement assay. In a few lines: as §1

The target in series [13] is T4, hERG (KCNH2). Description: Inhibition of human ERG at 15 uM by patch clamp assay. An outline of the steps:
as §2

This is an account of results in ChEMBL document CHEMBL1177669, “Synthesis and biological study of 3-(phenylsulfonyl)thieno[2,3-e][1,2,3]triazolo[1,5-a]pyrimidines as potent and selective serotonin 5-HT6 receptor antagonists” (Bioorg Med Chem, 2010).

T2 sequence (P50406 whole entry): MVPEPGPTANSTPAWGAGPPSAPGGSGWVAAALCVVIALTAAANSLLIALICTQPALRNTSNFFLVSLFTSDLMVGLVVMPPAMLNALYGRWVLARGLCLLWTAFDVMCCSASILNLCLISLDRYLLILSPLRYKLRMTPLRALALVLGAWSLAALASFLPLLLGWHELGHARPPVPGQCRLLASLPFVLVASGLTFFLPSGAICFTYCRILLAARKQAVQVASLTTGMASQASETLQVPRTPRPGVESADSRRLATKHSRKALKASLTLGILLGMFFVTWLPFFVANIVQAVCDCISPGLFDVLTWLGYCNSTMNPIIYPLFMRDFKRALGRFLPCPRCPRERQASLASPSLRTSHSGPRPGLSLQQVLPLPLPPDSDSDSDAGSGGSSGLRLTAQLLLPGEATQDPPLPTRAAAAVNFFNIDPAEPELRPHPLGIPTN
Sequence of 5-hydroxytryptamine receptor 1B (Homo sapiens) (P28222 whole entry): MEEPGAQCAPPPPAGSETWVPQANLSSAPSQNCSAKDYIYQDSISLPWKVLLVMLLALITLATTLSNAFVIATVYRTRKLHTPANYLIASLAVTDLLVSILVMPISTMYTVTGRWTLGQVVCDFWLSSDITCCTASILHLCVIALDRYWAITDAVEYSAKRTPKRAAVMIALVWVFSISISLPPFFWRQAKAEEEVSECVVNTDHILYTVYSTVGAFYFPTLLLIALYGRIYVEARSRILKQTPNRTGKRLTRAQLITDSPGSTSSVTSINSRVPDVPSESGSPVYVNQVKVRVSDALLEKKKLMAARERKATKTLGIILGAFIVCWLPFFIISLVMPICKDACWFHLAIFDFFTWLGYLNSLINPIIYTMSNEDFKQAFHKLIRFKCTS
T4 sequence (Q12809 whole entry): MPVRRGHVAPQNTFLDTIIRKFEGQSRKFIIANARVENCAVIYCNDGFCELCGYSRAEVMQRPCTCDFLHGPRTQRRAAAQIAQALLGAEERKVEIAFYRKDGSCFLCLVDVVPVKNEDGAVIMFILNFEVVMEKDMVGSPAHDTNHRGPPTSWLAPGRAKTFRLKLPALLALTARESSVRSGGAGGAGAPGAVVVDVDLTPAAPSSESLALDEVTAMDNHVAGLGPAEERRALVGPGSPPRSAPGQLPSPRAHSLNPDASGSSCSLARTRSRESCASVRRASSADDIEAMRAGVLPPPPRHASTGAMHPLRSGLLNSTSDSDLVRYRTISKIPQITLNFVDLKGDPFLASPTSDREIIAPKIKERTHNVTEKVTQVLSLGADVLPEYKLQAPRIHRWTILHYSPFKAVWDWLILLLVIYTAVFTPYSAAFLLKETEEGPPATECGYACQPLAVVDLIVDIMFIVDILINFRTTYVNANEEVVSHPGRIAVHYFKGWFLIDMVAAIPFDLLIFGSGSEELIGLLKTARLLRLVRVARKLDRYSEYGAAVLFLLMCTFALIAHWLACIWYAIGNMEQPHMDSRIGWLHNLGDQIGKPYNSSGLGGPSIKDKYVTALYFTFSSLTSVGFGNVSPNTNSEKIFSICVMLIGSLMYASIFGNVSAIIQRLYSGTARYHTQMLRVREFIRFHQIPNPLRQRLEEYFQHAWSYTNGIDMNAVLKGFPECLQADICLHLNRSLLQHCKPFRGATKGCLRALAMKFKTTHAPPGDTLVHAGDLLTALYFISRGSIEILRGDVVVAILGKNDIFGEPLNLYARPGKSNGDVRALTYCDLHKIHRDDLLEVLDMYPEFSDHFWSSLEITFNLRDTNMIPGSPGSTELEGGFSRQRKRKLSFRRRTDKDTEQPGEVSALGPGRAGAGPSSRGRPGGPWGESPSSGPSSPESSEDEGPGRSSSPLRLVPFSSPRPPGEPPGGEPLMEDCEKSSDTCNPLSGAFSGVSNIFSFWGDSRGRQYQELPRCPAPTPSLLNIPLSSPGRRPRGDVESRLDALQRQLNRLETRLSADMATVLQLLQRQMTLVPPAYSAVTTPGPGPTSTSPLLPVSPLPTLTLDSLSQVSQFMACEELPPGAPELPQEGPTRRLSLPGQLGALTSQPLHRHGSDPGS
Sequence of 5-hydroxytryptamine receptor 2A (Homo sapiens) (P28223 whole entry): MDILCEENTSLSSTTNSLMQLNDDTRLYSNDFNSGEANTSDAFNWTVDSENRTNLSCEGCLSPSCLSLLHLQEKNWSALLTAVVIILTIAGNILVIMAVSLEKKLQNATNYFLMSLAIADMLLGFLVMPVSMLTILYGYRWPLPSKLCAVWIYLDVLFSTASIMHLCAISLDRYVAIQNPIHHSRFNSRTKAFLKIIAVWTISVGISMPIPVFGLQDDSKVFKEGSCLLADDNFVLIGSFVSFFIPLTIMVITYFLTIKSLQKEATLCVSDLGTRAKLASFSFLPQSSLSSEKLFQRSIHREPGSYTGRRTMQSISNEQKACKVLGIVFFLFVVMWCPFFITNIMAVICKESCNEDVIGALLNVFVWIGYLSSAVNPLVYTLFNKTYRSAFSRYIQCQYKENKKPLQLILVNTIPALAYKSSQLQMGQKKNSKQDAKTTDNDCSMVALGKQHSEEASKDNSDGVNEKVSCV
Sequence of 5-hydroxytryptamine receptor 4 (Homo sapiens) (Q13639 whole entry): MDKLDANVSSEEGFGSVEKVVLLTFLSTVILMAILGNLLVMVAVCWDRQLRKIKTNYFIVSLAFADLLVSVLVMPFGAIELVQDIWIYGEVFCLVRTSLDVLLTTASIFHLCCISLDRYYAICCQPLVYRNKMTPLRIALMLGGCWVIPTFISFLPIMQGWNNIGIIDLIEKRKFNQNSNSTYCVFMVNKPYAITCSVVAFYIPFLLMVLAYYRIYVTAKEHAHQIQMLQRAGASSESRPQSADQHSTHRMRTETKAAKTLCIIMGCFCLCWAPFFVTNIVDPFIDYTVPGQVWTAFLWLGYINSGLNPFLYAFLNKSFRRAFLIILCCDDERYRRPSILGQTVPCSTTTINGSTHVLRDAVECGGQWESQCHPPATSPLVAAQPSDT
Sequence of 5-hydroxytryptamine receptor 2B (Homo sapiens) (P41595 whole entry): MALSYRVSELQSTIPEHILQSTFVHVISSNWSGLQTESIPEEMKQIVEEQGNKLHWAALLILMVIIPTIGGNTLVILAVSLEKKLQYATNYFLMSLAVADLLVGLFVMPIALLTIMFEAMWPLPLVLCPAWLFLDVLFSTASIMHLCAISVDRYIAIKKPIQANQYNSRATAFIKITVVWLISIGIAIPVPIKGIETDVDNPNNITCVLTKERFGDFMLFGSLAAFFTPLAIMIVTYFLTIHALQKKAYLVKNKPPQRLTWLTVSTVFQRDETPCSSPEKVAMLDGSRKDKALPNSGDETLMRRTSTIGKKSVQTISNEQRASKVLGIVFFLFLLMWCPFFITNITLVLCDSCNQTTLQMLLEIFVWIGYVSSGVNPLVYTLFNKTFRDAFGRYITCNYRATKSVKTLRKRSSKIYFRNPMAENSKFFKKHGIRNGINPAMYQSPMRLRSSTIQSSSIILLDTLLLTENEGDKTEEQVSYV
Sequence of 5-hydroxytryptamine receptor 7 (Homo sapiens) (P34969 whole entry): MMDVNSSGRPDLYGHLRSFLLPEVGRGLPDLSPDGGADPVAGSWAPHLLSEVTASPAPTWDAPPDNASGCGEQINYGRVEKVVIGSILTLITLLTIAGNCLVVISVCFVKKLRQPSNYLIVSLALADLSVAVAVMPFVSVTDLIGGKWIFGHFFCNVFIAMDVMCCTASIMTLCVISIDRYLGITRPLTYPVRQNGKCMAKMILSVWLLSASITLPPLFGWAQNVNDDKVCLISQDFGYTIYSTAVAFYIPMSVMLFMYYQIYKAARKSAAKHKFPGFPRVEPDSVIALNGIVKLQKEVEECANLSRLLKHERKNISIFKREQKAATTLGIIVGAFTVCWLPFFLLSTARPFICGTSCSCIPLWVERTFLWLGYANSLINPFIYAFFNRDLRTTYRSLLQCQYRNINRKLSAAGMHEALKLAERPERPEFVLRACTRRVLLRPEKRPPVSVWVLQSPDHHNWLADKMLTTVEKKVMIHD

With `CN(Cc1ccccc1)c1nc2c(S(=O)(=O)c3cccc(Cl)c3)nnn2c2ccsc12`, the Activity in [1] was 3%; in series [2], -3%; in [3], 6%; in series [6] it was 106%; in series [7] it was 15%; in [8], 50%. Also, the Activity is 41% in series [10], 46% in [11] and 9% in series [12]. Also, the values for the IC50 in series [4] and in series [5] were 7.5 nM and 920 nM, respectively. The inhibition constant Ki (usually the equilibrium dissociation constant of an inhibitor or competing ligand from its target) in series [4] was 3.5 nM. The inhibition (as a rule, the percentage by which the read-out fell short of the control) at 30 µM in [9] was found to be 20%.
Consider `CN(Cc1ccccc1)c1nc2c(S(=O)(=O)c3ccccc3)nnn2c2ccsc12`, for which the Activity is 1% in series [1]; -7% in series [2]; -2% in [3]; 103% in [6]; 2% in series [7]; 15% in series [8]. Also, the figures for the Activity in [10], in series [11] and in series [12] were 33%, 12% and 2%, respectively. The IC50 (usually the concentration at which inhibition is half-maximal) stood at 5 nM in series [4] and 170 nM in series [5]. For the same compound, the Ki in series [4] stood at 2.3 nM. This compound gave an inhibition at 15 µM in series [13] of 20%.
